KCNK3 block = human KCNK3 channel inhibition, primary screen; AID 602410; CHO-KCNK3 thallium flux, FluxOR fluorescence; hits give low values; B-score at 10 µM; hit rate 0.84% among 340,000;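 active means B-score under library mean minus 4 SD, starting fluorescence ratio at most library mean plus 5 SD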;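 further: more negative B-score means stronger inhibition of thallium flux through KCNK3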
Target sequence (O14649 whole entry, looked up): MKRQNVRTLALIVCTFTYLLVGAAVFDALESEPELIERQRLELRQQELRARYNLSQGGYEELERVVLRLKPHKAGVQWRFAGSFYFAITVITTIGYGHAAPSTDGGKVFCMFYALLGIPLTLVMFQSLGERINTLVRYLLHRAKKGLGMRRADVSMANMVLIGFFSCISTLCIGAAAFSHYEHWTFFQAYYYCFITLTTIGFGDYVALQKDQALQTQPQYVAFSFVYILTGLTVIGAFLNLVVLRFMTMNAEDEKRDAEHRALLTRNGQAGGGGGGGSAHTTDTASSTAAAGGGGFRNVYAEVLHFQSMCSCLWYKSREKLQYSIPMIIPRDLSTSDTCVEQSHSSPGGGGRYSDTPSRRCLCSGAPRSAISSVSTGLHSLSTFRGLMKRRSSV
KCNQ1 pot = potentiates or activates the human KCNQ1 potassium channel | P51787 | CHO-K1 KCNQ1, thallium flux FluxOR fluorescence; hits give high values | B-score at 10 µM | hit rate 0.35% among 310,000 | AID 2648;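 active means fluorescence ratio B-score, a plate-corrected score, at least three library SD, with initial intensity B-score within 5 SD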
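Doses: Single concentration per compound, DMSO matched to controls | Test system: KCNQ1-transfected CHO-K1 cells | Timing: 90 min dye loading and 20 min compound exposure, both at room temperature | Measured by: Kinetic FluxOR thallium fluorescence, 10-s 1-Hz baseline, 110-s post-stimulus read | Medium: Assay buffer with matched DMSO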
KCNQ1 block = blocks the human KCNQ1 potassium channel. P51787. CHO-K1 KCNQ1, FluxOR thallium flux fluorescence; hits give high values. B-score at 10 µM. hit rate 1.3% among 310,000. AID 2642;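 active means compounds whose thallium flux B-score, printed positive for inhibition, exceeds three library SD while starting fluorescence stays within three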;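 further: channel opened by potassium depolarization with thallium stimulus after 20 min compound exposure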
hERG rescue = shields human hERG channel from block by proarrhythmic agents | Q12809 | CHO-hERG, FluxOR thallium flux, dofetilide IC70 present | activation (rescue from dofetilide block), less the hit threshold, % at 10 µM | hit rate 0.51% among 310,000 | AID 1511;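 active means activation above the mean of controls blocked by dofetilide plus 5 SD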;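 further: thallium influx through hERG after potassium depolarization seen as dye fluorescence rise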
KCNK9 inh = blocks the human KCNK9 two-pore domain potassium channel. Q9NPC2. hit rate 1.2% among 310,000. B-score at 10 µM. HEK293 KCNK9, FluxOR thallium flux fluorescence; hits give low values;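 active means ratio B-score over 3 SD below the library mean, with starting fluorescence within 5 SD of its mean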;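 further: negative B-score means less thallium flux so channel inhibition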
KCNK9 block conf = human KCNK9 inhibitor confirmation; hit rate 43% among 4,900; shares compounds with KCNK9 inh; inhibition, % at 10 µM; HEK293 KCNK9 cells, FluxOR thallium flux fluorescence;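 active means thallium signal inhibited by more than 5 SD of the compound-free buffer control wells, on both duplicate plates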;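 further: 0% = assay buffer control wells without compound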
Kir2-1 spec = tests whether KCNK9 modulators also affect mouse Kir2.1 | inhibition, % at 10 µM | shares compounds with KCNK9 inh | hit rate 4% among 4,900 | Kir2.1 cells, FluxOR thallium flux fluorescence;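 active means thallium signal drop more than 5 SD beyond the mean of the no-compound control wells, seen in both duplicate plates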;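 further: signal is fluorescence rise after thallium addition divided by baseline fluorescence; plate controls were assay buffer only for no effect and full block by chlorpromazine control for full effect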
HEK293 Tl ctr = second counter-screen for KCNK9 modulators: effect in non-induced cells; shares compounds with KCNK9 inh; hit rate 40% among 4,900; inhibition, % at 10 µM; non-induced KCNK9-HEK293, FluxOR thallium flux;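 active means thallium signal drop beyond 5 SD of the untreated control mean, on both duplicate plates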;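 further: plate controls were buffer only IC0 wells for no effect and SID17386958 at its maximal inhibitory level for full effect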
* hit, by the source's call; i = inactive; . = no result given. Hits are enriched below; roughly 3.1% of the tested compounds scored in any of these assays.

SMILES	KCNK3 block	KCNQ1 pot	KCNQ1 block	hERG rescue	KCNK9 inh	KCNK9 block conf	Kir2-1 spec	HEK293 Tl ctr
Cc1cccc(C)c1OCC(O)CNC(C)c1ccccc1 (stereo unspecified)	i	i	i	-2	i	.	.	.
O=[N+]([O-])c1cc(-c2nc(-c3ccncc3)no2)cc([N+](=O)[O-])c1	i	i	i	-5	i	.	.	.
COc1ccc(N2CCN(CC(=O)Nc3c(C)cc(C)cc3C)CC2)cc1	i	i	i	-5	i	.	.	.
c1ccc(CN2CCC(Nc3nc(-c4ccccc4)nc4ccccc34)CC2)cc1	i	i	i	-19	i	.	.	.
CCOCCCNC(=O)c1cn(CC)c2ccc(S(=O)(=O)N3CCCC3)cc2c1=O	i	i	i	-6	i	.	.	.
C/C(CC(=O)Nc1cc(C)ccn1)=N\NC(=O)c1cccc(F)c1	i	i	i	-9	i	.	.	.
Cc1cccc(NC(=O)c2ccc(N3CCCCC3)c([N+](=O)[O-])c2)n1	i	i	i	-9	i	.	.	.
CC(=O)c1cccc(CN2CCCC(N3CCN(c4ccccc4F)CC3)C2)c1 (stereo unspecified)	i	i	i	-4	i	i	i	i
COc1ccc(C(C)=O)cc1COc1ccc(Cl)cc1Cl	i	i	i	0	-14*	50%*	i	37%*
O=C(Oc1ccc2c(c1)O/C(=C\c1ccncc1)C2=O)c1cccs1	i	i	i	-9	i	.	.	.
N#CC1C(=O)NC(=O)C(C#N)C12CCCC(C(F)(F)F)C2 (stereo unspecified)	i	.	.	.	.	.	.	.
COc1cccc(CNC(=O)c2cc3c(C)nc4ccccc4c3o2)c1	i	i	i	-14	i	.	.	.
Cc1ccccc1OCC(=O)NC(=S)Nc1cccc2cc(O)ccc12	i	i	i	-9	-8.9*	52%*	i	i
COCC1CCN(C(=O)c2cc(COc3ccccc3SC)on2)C1 (stereo unspecified)	i	i	i	-9	i	.	.	.
Cc1cc(O)ccc1C1(c2ccc(O)cc2C)OC(=O)c2ccccc21	i	i	i	-2	-13*	44%*	i	i
O=C(/C=C/c1ccccc1Br)c1ccc2c(c1)OCO2	i	i	i	-11	i	.	.	.
COc1ccc(-n2nc(C(=O)c3cccs3)cc(-c3nc4ccccc4[nH]3)c2=N)cc1	i	i	i	-11	i	.	.	.
O=C(/C=C/c1ccc(-c2ccccc2[N+](=O)[O-])o1)c1ccco1	i	i	i	-27	-12*	56%*	i	25%*
C/C(=N\Nc1ccc(F)cc1F)c1ccccc1O	i	i	i	-10	i	.	.	.
Cc1ccc2oc(C(=O)N(Cc3ccncc3)CC3CCCO3)c(C)c2c1 (stereo unspecified)	i	i	i	-12	i	.	.	.
COc1cc(C2C3=C(COC3=O)OC(C)(C)Oc3cc4c(cc32)OCO4)cc(OC)c1OC (stereo unspecified)	i	.	.	.	.	.	.	.
O=C(Cn1cnc(S(=O)(=O)N2CCCC2)c1)Nc1ccc(OC(F)(F)F)cc1	i	i	i	-3	i	.	.	.
COc1ccc(C)cc1NC(=O)C(OC(=O)CNC(=O)c1cccc(F)c1)c1ccccc1 (stereo unspecified)	i	i	i	-4	i	.	.	.
c1ccc(-c2cn(-c3ccccc3)c3[n+]2CCS3)cc1	i	i	i	-7	i	.	.	.
CS(=O)(=O)N1N=C(c2ccco2)CC1c1ccccc1 (stereo unspecified)	i	i	i	0	i	.	.	.
SMILES	KCNK3 block	KCNQ1 pot	KCNQ1 block	hERG rescue	KCNK9 inh	KCNK9 block conf	Kir2-1 spec	HEK293 Tl ctr
CCCC/C(=N\NC(=O)c1ccc(Br)o1)c1ccccc1	i	i	i	-3	i	.	.	.
CCn1ccnc1CN(C)C(=O)c1cc(COc2ccccc2SC)on1	i	i	i	-10	i	.	.	.
CCOC(=O)c1c(NC(=O)C(=O)N/N=C/c2ccc(O)c(OC)c2)sc2c1CCCCC2	i	i	i	-15	-8.5*	56%*	i	30%*
COc1ccc(-c2cc3c(=O)n(CC(=O)N4CCCC4)ncn3n2)cc1	i	i	i	-9	i	.	.	.
CCOc1ccccc1Cn1c(=O)oc2ccc(C)cc21	i	.	.	.	.	.	.	.
CCN1/C(=C/c2ccc3ccccc3[n+]2CC)C=Cc2ccccc21	-9*	i	13*	-38	-18*	86%*	94%*	59%*
CCOC(=O)C1(NC(=O)C2(N3C(=O)c4ccccc4C3=O)CCCC2)CCCC1	i	.	.	.	.	.	.	.
COc1ccc(CNC(=O)CNC(=O)c2cccs2)c(OC)c1	i	i	i	-3	i	.	.	.
NC(=O)CC(NC(=O)c1ccc(Br)cc1)c1ccc(N2CCCCCCC2)c([N+](=O)[O-])c1 (stereo unspecified)	i	i	i	-10	-10*	30%*	i	42%*
CCCCn1c(SCC(=O)c2ccccc2)nc2ccsc2c1=O	i	i	i	-7	-16*	30%*	i	28%*
COc1ccccc1NC(=O)c1cc(-c2cc(OC)c(OC)c(OC)c2)nc2ccccc12	i	i	i	-7	i	.	.	.
CC(C)(C)N(Cc1ccccc1)C(=O)c1ccc(Cl)cc1[N+](=O)[O-]	i	i	i	-20	i	i	i	i
Cc1c(Cl)c([N+](=O)[O-])nn1Cc1ccc(C(=O)N/N=C\c2cccc(Br)c2)o1	i	i	i	-11	-8.5*	42%*	i	27%*
Cc1cnc(C(=O)NCC(=O)Nc2ccccc2Br)cn1	i	.	.	.	.	.	.	.
Cn1cc(S(=O)(=O)N2CCN(c3ccccc3)CC2)c(=O)n(C)c1=O	i	i	i	-7	i	.	.	.
CCOc1ccccc1NC(=O)c1ccccc1NC(=O)c1ccco1	i	i	i	-10	i	.	.	.

High-throughput results from PubChem BioAssay.
